According to ChEMBL document CHEMBL3864121, “Development of ebsulfur analogues as potent antibacterials against methicillin-resistant Staphylococcus aureus” (Bioorg Med Chem, 2016):
Values after ≈ are worked out from the molar mass of the structure shown.

Tests used:
Format in all cases: functional
Staphylococcus aureus [1] = assay: Antibacterial activity against methicillin-resistant Staphylococcus aureus G6 measured after overnight incubation by broth double-dilution method
Procedure, shortened: (§1)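 MIC by broth double-dilution in liquid Mueller-Hinton medium. Values are reported in µg/mL.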

Staphylococcus aureus [2] = assay: Antibacterial activity against methicillin-resistant Staphylococcus aureus 2 measured after overnight incubation by broth double-dilution method; procedure, shortened: as §1
Staphylococcus aureus [3] = assay: Antibacterial activity against methicillin-resistant Staphylococcus aureus USA200 measured after overnight incubation by broth double-dilution method; procedure, shortened: as §1
Staphylococcus aureus [4] = assay: Antibacterial activity against methicillin-resistant Staphylococcus aureus C7 measured after overnight incubation by broth double-dilution method; procedure, shortened: as §1
[5] = system: Mycolicibacterium smegmatis; assay: Antibacterial activity against Mycobacterium smegmatis MC2-155 measured after overnight incubation by broth double-dilution method; details: str. MC2 155; procedure, shortened: as §1
Staphylococcus aureus [6] = assay: Antibacterial activity against methicillin-resistant Staphylococcus aureus BRS3 measured after overnight incubation by broth double-dilution method; procedure, shortened: as §1
Staphylococcus aureus [7] = assay: Antibacterial activity against methicillin-resistant Staphylococcus aureus C2 measured after overnight incubation by broth double-dilution method; procedure, shortened: as §1
Staphylococcus aureus [8] = assay: Antibacterial activity against methicillin-resistant Staphylococcus aureus G14 measured after overnight incubation by broth double-dilution method; procedure, shortened: as §1
Staphylococcus aureus [9] = assay: Antibacterial activity against methicillin-resistant Staphylococcus aureus USA100 measured after overnight incubation by broth double-dilution method; procedure, shortened: as §1
Staphylococcus aureus [10] = assay: Antibacterial activity against methicillin-resistant Staphylococcus aureus G1 measured after overnight incubation by broth double-dilution method; procedure, shortened: as §1
Enterococcus = assay: Antibacterial activity against Vancomycin-resistant Enterococcus measured after overnight incubation by broth double-dilution method; procedure, shortened: as §1
Listeria monocytogenes = assay: Antibacterial activity against Listeria monocytogenes ATCC 19115 measured after overnight incubation by broth double-dilution method
Procedure, shortened: (§2)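 MIC by broth double-dilution in Mueller-Hinton medium. Re-testing at the time-kill inoculum used 1×10^6 CFU/mL.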

Staphylococcus aureus [11] = assay: Antibacterial activity against methicillin-sensitive Staphylococcus aureus ATCC 25923 measured after overnight incubation by broth double-dilution method; procedure, shortened: as §1
Staphylococcus aureus [12] = assay: Antibacterial activity against methicillin-resistant Staphylococcus aureus USA600 measured after overnight incubation by broth double-dilution method; procedure, shortened: as §1
Staphylococcus aureus [13] = assay: Antibacterial activity against methicillin-resistant Staphylococcus aureus ATCC 33591 measured after overnight incubation by broth double-dilution method; procedure, shortened: as §1
Staphylococcus aureus [14] = assay: Antibacterial activity against methicillin-resistant Staphylococcus aureus USA300 measured after overnight incubation by broth double-dilution method; procedure, shortened: as §1
Staphylococcus aureus [15] = assay: Antibacterial activity against methicillin-resistant Staphylococcus aureus C19 measured after overnight incubation by broth double-dilution method; procedure, shortened: as §1
Staphylococcus aureus [16] = assay: Antibacterial activity against methicillin-resistant Staphylococcus aureus S17 measured after overnight incubation by broth double-dilution method; procedure, shortened: as §1
Staphylococcus aureus [17] = assay: Antibacterial activity against methicillin-resistant Staphylococcus aureus C1 measured after overnight incubation by broth double-dilution method; procedure, shortened: as §1
Staphylococcus aureus [18] = assay: Antibacterial activity against methicillin-resistant Staphylococcus aureus G12 measured after overnight incubation by broth double-dilution method; procedure, shortened: as §1
Staphylococcus aureus [19] = assay: Antibacterial activity against methicillin-resistant Staphylococcus aureus C16 measured after overnight incubation by broth double-dilution method; procedure, shortened: as §1
[20] = system: Staphylococcus epidermidis; assay: Antibacterial activity against Staphylococcus epidermidis ATCC 35984 measured after overnight incubation by broth double-dilution method; details: RP62A; procedure, shortened: as §2
Enterococcus faecalis [21] = assay: Antibacterial activity against Enterococcus faecalis ATCC 49533 measured after overnight incubation by broth double-dilution method; procedure, shortened: as §2
Staphylococcus aureus [22] = assay: Antibacterial activity against methicillin-resistant Staphylococcus aureus NRS51 measured after overnight incubation by broth double-dilution method; procedure, shortened: as §1
Staphylococcus aureus [23] = assay: Antibacterial activity against methicillin-resistant Staphylococcus aureus 1 measured after overnight incubation by broth double-dilution method; procedure, shortened: as §1
Staphylococcus aureus [24] = assay: Antibacterial activity against methicillin-resistant Staphylococcus aureus C14 measured after overnight incubation by broth double-dilution method; procedure, shortened: as §1
Staphylococcus aureus [25] = assay: Antibacterial activity against methicillin-resistant Staphylococcus aureus S14 measured after overnight incubation by broth double-dilution method; procedure, shortened: as §1
Enterococcus faecium = assay: Antibacterial activity against Enterococcus faecium BM4105-RF measured after overnight incubation by broth double-dilution method; procedure, shortened: as §1
Staphylococcus aureus [26] = assay: Antibacterial activity against methicillin-resistant Staphylococcus aureus NRS4 measured after overnight incubation by broth double-dilution method; procedure, shortened: as §1
Staphylococcus aureus [27] = assay: Antibacterial activity against methicillin-sensitive Staphylococcus aureus ATCC 29213 measured after overnight incubation by broth double-dilution method; procedure, shortened: as §1
Staphylococcus aureus [28] = assay: Antibacterial activity against methicillin-resistant Staphylococcus aureus NRS77 measured after overnight incubation by broth double-dilution method; procedure, shortened: as §1
Staphylococcus aureus [29] = assay: Antibacterial activity against methicillin-resistant Staphylococcus aureus S22 measured after overnight incubation by broth double-dilution method; procedure, shortened: as §1
Staphylococcus aureus [30] = assay: Antibacterial activity against methicillin-sensitive Staphylococcus aureus ATCC 6538 measured after overnight incubation by broth double-dilution method; procedure, shortened: as §1
Enterococcus faecalis [31] = assay: Antibacterial activity against Enterococcus faecalis ATCC 29212 measured after overnight incubation by broth double-dilution method; procedure, shortened: as §2
Staphylococcus aureus [32] = assay: Antibacterial activity against methicillin-resistant Staphylococcus aureus S24 measured after overnight incubation by broth double-dilution method; procedure, shortened: as §1

| SMILES | MIC (Staphylococcus aureus [2]) [µg/mL] | MIC (Staphylococcus aureus [3]) [µg/mL] | MIC (Staphylococcus aureus [4]) [µg/mL] | MIC [5] [µg/mL] | MIC (Staphylococcus aureus [7]) [µg/mL] | MIC (Staphylococcus aureus [8]) [µg/mL] | MIC (Staphylococcus aureus [10]) [µg/mL] | MIC (Enterococcus) [µg/mL] | MIC (Listeria monocytogenes) [µg/mL] | MIC (Staphylococcus aureus [11]) [µg/mL] | MIC (Staphylococcus aureus [13]) [µg/mL] | MIC (Staphylococcus aureus [14]) [µg/mL] | MIC (Staphylococcus aureus [15]) [µg/mL] | MIC (Staphylococcus aureus [16]) [µg/mL] | MIC (Staphylococcus aureus [17]) [µg/mL] | MIC (Staphylococcus aureus [18]) [µg/mL] | MIC [20] [µg/mL] | MIC (Enterococcus faecalis [21]) [µg/mL] | MIC (Staphylococcus aureus [22]) [µg/mL] | MIC (Staphylococcus aureus [23]) [µg/mL] | also measured |
| --- | --- | --- | --- | --- | --- | --- | --- | --- | --- | --- | --- | --- | --- | --- | --- | --- | --- | --- | --- | --- | --- |
| Cc1cc(C)cc(-n2sc3ccccc3c2=O)c1 | 7.8 (≈ 30.5 µM) | 7.8 (≈ 30.5 µM) | 3.9 (≈ 15.3 µM) | 3.9 (≈ 15.3 µM) | 3.9 (≈ 15.3 µM) | 3.9 (≈ 15.3 µM) | 7.8 (≈ 30.5 µM) | 3.9 (≈ 15.3 µM) | 7.8 (≈ 30.5 µM) | 7.8 (≈ 30.5 µM) | 1 (≈ 3.92 µM) | 7.8 (≈ 30.5 µM) | 7.8 (≈ 30.5 µM) | 3.9 (≈ 15.3 µM) | 3.9 (≈ 15.3 µM) | 7.8 (≈ 30.5 µM) | 3.9 (≈ 15.3 µM) | 15.6 (≈ 61.1 µM) | 7.8 (≈ 30.5 µM) | 7.8 (≈ 30.5 µM) | MIC (Staphylococcus aureus [1]): 7.8 µg/mL (≈ 30.5 µM); MIC (Staphylococcus aureus [6]): 7.8 µg/mL (≈ 30.5 µM); MIC (Staphylococcus aureus [9]): 3.9 µg/mL (≈ 15.3 µM); MIC (Staphylococcus aureus [12]): 7.8 µg/mL (≈ 30.5 µM); MIC (Staphylococcus aureus [19]): 7.8 µg/mL (≈ 30.5 µM); MIC (Staphylococcus aureus [24]): 15.6 µg/mL (≈ 61.1 µM); MIC (Staphylococcus aureus [25]): ≤ 0.25 µg/mL; MIC (Enterococcus faecium): 15.6 µg/mL (≈ 61.1 µM); MIC (Staphylococcus aureus [26]): 7.8 µg/mL (≈ 30.5 µM); MIC (Staphylococcus aureus [27]): 3.9 µg/mL (≈ 15.3 µM); MIC (Staphylococcus aureus [28]): 7.8 µg/mL (≈ 30.5 µM); MIC (Staphylococcus aureus [29]): 3.9 µg/mL (≈ 15.3 µM); MIC (Staphylococcus aureus [30]): 7.8 µg/mL (≈ 30.5 µM); MIC (Enterococcus faecalis [31]): 15.6 µg/mL (≈ 61.1 µM); MIC (Staphylococcus aureus [32]): 7.8 µg/mL (≈ 30.5 µM) |
| O=c1c2ccccc2sn1-c1ccc(Br)cc1 | 2 (≈ 6.53 µM) | 3.9 (≈ 12.7 µM) | 1 (≈ 3.27 µM) | 0.5 (≈ 1.63 µM) | 2 (≈ 6.53 µM) | 2 (≈ 6.53 µM) | 2 (≈ 6.53 µM) | 2 (≈ 6.53 µM) | 2 (≈ 6.53 µM) | 2 (≈ 6.53 µM) | 0.5 (≈ 1.63 µM) | 3.9 (≈ 12.7 µM) | 2 (≈ 6.53 µM) | 3.9 (≈ 12.7 µM) | 2 (≈ 6.53 µM) | 2 (≈ 6.53 µM) | 2 (≈ 6.53 µM) | 15.6 (≈ 50.9 µM) | 2 (≈ 6.53 µM) | 3.9 (≈ 12.7 µM) | MIC (Staphylococcus aureus [1]): 3.9 µg/mL (≈ 12.7 µM); MIC (Staphylococcus aureus [6]): 3.9 µg/mL (≈ 12.7 µM); MIC (Staphylococcus aureus [12]): 3.9 µg/mL (≈ 12.7 µM); MIC (Staphylococcus aureus [19]): 3.9 µg/mL (≈ 12.7 µM); MIC (Staphylococcus aureus [24]): 3.9 µg/mL (≈ 12.7 µM); MIC (Staphylococcus aureus [25]): ≤ 0.25 µg/mL; MIC (Enterococcus faecium): 7.8 µg/mL (≈ 25.5 µM); MIC (Staphylococcus aureus [26]): 3.9 µg/mL (≈ 12.7 µM); MIC (Staphylococcus aureus [27]): 2 µg/mL (≈ 6.53 µM); MIC (Staphylococcus aureus [28]): 2 µg/mL (≈ 6.53 µM); MIC (Staphylococcus aureus [29]): 2 µg/mL (≈ 6.53 µM); MIC (Staphylococcus aureus [30]): 2 µg/mL (≈ 6.53 µM); MIC (Staphylococcus aureus [32]): 2 µg/mL (≈ 6.53 µM) |
| C#Cc1ccc(-n2sc3ccccc3c2=O)cc1 | 2 (≈ 7.96 µM) | 3.9 (≈ 15.5 µM) | 2 (≈ 7.96 µM) | 3.9 (≈ 15.5 µM) | 2 (≈ 7.96 µM) | 3.9 (≈ 15.5 µM) | 2 (≈ 7.96 µM) | 2 (≈ 7.96 µM) | 3.9 (≈ 15.5 µM) | 3.9 (≈ 15.5 µM) | 1 (≈ 3.98 µM) | 3.9 (≈ 15.5 µM) | 2 (≈ 7.96 µM) | 3.9 (≈ 15.5 µM) | 2 (≈ 7.96 µM) | 3.9 (≈ 15.5 µM) | 2 (≈ 7.96 µM) | < 125 | 3.9 (≈ 15.5 µM) | 3.9 (≈ 15.5 µM) | MIC (Staphylococcus aureus [9]): 2 µg/mL (≈ 7.96 µM); MIC (Staphylococcus aureus [25]): 0.5 µg/mL (≈ 1.99 µM); MIC (Enterococcus faecium): 7.8 µg/mL (≈ 31 µM); MIC (Staphylococcus aureus [27]): 1 µg/mL (≈ 3.98 µM); MIC (Staphylococcus aureus [28]): 3.9 µg/mL (≈ 15.5 µM); MIC (Staphylococcus aureus [29]): 2 µg/mL (≈ 7.96 µM); MIC (Staphylococcus aureus [32]): 2 µg/mL (≈ 7.96 µM) |
